Test results: article PMC9040061 (ACS infectious diseases, 2020)
Changes are numbered by the printed parent chain. Converted amounts (≈) assume the structure as drawn.

Legend:
EfaUPPS N31E mutant [1] = biological target: T1, EfaUPPS N31E mutant (Enterococcus faecalis, UniProt Q831K9, N37E); assay: Surface plasmon resonance binding assay; settings: SPR
T1 sequence (Q831K9 1-271 N37E): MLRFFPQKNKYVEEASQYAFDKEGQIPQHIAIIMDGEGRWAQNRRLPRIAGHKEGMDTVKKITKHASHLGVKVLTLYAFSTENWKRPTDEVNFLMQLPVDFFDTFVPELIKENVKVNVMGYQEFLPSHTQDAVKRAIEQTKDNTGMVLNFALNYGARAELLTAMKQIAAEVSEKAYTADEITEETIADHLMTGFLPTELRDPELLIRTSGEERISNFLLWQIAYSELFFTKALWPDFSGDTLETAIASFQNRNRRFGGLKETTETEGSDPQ
In short: (§1)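 Point mutants of E. faecalis UPPS were made by site-directed mutagenesis and purified like wild type (Ni-NTA, then gel filtration). Enzyme (50 μg/mL) was amine-coupled to a carboxymethyl dextran chip. Test compound (0.4–50 μM) in phosphate-buffered saline with 0.005% Tween-20, pH 7.8, was flowed at 25 μL/min: 1.5 min association, 2.5 min dissociation. Reference-cell signal was subtracted, and KD came from a 1:1 model.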

EfaUPPS M28A mutant = assay: UPPS inhibition assay, mutant enzyme; type: biochemical, Enterococcus faecalis; settings: M28A mutant versus wild-type EfaUPPS
In short: (§2)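 Mutant E. faecalis UPPS was His-tagged in pET28a, expressed in E. coli BL21(DE3) (1 mM IPTG, 16 °C, 16 h) and purified by Ni-NTA and gel filtration. Assays ran 30 min at 37 °C in 100 mM Tris-HCl pH 7.5, 0.5 mM MgCl2, 50 mM KCl, 35 μM IPP, 5 μM FPP, 0.005% Triton X-100, and were EDTA-stopped. Released pyrophosphate was read by coupled fluorescence (316/456 nm). Mutant IC50 was compared with wild type; at least three biological replicates.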

Escherichia coli BAS 849 = assay: MIC, microtiter broth dilution; type: cell-based; settings: E. coli BAS 849, deficient outer-membrane structure
In short: (§3)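 MICs were measured by broth microdilution in LB broth against E. coli DH5α, BL21(DE3) and BAS 849, the last an outer-membrane-defective strain with raised permeability. Tetracycline and ampicillin served as reference antibiotics. Values are means of at least three biological replicates.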

EfaUPPS H46W mutant = assay: UPPS inhibition assay, mutant enzyme; type: biochemical, Enterococcus faecalis; settings: H46W mutant versus wild-type EfaUPPS
In short: as §2

EfaUPPS N31F mutant = assay: UPPS inhibition assay, mutant enzyme; type: biochemical, Enterococcus faecalis; settings: N31F mutant versus wild-type EfaUPPS
In short: as §2

[2] = tested on: E. coli BAS 849 transformed with the empty vector pQE80L; assay: In vivo growth inhibition assay on agar; type: cell-based, Escherichia coli; settings: compound at 8 μg/mL, IPTG 0.5 mM
In short: (§4)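 E. coli BAS 849 carried pQE80L (T5 promoter) either empty or bearing the UPPS gene from E. faecalis ATCC 29212, S. aureus ATCC 29213 or E. coli DH5α. Cultures were spread on LB agar with ampicillin, IPTG and test compound, incubated overnight at 37 °C and scored for growth.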

E. coli 70S ribosome = assay: In vitro translation inhibition assay; type: biochemical, Escherichia coli; settings: read-out: IC50, in vitro translation, PURE system
EfaUPPS M28W mutant [3] = biological target: T2, EfaUPPS M28W mutant (Enterococcus faecalis, UniProt Q831K9, M34W); assay: Surface plasmon resonance binding assay; settings: SPR
T2 sequence (Q831K9 1-271 M34W): T1 sequence (Q831K9 1-271 N37E) with M34W, E37N
In short: as §1

EfaUPPS N31A mutant = EfaUPPS N31A mutant (Enterococcus faecalis, UniProt Q831K9, N37A); assay: UPPS inhibition assay, mutant enzyme; type: biochemical
In short: as §2

[4] = biological target: recombinant E. coli UPPS (EcoUPPS) (Escherichia coli, UniProt P60472); type: biochemical
[5] = tested on: UPPS-overexpressed E. coli BAS 849; assay: In vivo growth inhibition assay on agar; type: cell-based, Escherichia coli; settings: overexpression of EfaUPPS, SauUPPS and EcoUPPS; compound at 8 μg/mL; IPTG 0.5 mM
In short: as §4

EfaUPPS M28E mutant = assay: UPPS inhibition assay, mutant enzyme; type: biochemical, Enterococcus faecalis; settings: M28E mutant versus wild-type EfaUPPS
In short: as §2

[6] = biological target: recombinant E. faecalis UPPS (EfaUPPS) (Enterococcus faecalis, UniProt Q831K9); assay: UPPS inhibition assay; type: biochemical; settings: for IC50: EfaUPPS, enzyme-coupled fluorescence assay
EfaUPPS F73S mutant = EfaUPPS F73S mutant (Enterococcus faecalis, UniProt Q831K9, F79S); assay: UPPS inhibition assay, mutant enzyme; type: biochemical
In short: as §2

normal E. coli species = assay: MIC, microtiter broth dilution; type: cell-based, Escherichia coli
In short: as §3

EfaUPPS N31E mutant [7] = biological target: T1, EfaUPPS N31E mutant; assay: UPPS inhibition assay, mutant enzyme; type: biochemical; settings: N31E mutant versus wild-type EfaUPPS
In short: as §2

EfaUPPS R42A mutant = EfaUPPS R42A mutant (Enterococcus faecalis, UniProt Q831K9, R48A); assay: UPPS inhibition assay, mutant enzyme; type: biochemical
In short: as §2

wild-type EfaUPPS = wild-type EfaUPPS (Enterococcus faecalis, UniProt Q831K9); assay: Surface plasmon resonance binding assay; settings: for Kd: read-out: equilibrium dissociation constant (KD), SPR, wild-type EfaUPPS, one-state binding model
EfaUPPS M28W mutant [8] = biological target: T2, EfaUPPS M28W mutant; assay: UPPS inhibition assay, mutant enzyme; type: biochemical; settings: M28W mutant versus wild-type EfaUPPS
In short: as §2

EfaUPPS D29A mutant = EfaUPPS D29A mutant (Enterococcus faecalis, UniProt Q831K9, D35A); assay: UPPS inhibition assay, mutant enzyme; type: biochemical
In short: as §2

[9] = biological target: recombinant S. aureus UPPS (SauUPPS) (Staphylococcus aureus, UniProt P60477); assay: UPPS inhibition assay; type: biochemical
EfaUPPS S74T mutant = EfaUPPS S74T mutant (Enterococcus faecalis, UniProt Q831K9, S80T); assay: UPPS inhibition assay, mutant enzyme; type: biochemical
In short: as §2

EfaUPPS W228A mutant = assay: UPPS inhibition assay, mutant enzyme; type: biochemical, Enterococcus faecalis; settings: W228A mutant versus wild-type EfaUPPS
In short: as §2

recombinant E. coli UPPS (EcoUPPS), sequence (P60472 whole entry): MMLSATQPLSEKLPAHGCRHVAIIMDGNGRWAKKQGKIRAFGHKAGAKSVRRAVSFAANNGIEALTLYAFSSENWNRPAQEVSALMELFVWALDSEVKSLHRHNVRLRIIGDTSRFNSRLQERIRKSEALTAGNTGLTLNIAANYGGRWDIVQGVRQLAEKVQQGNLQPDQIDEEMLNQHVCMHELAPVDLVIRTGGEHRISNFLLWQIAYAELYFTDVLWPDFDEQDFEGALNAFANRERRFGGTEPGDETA

`COc1cc(O)c2c(O)c3c(c4c2c1[C@]1(C4)C(C)=CCCC1(C)C)[C@H](O)[C@@]1(O)CC(=O)C(C(N)=O)=C(O)[C@@]1(O)C3=O` [VirA, viridicatumtoxin A] was tested, and the Kd (EfaUPPS N31E mutant [1]) was 322 µM, the “binding affinity decreased, fold, versus wild type” value (EfaUPPS N31E mutant [1]) was “approximately 3 fold” and the IC50-MT/IC50-WT (EfaUPPS M28A mutant) was 0.5. For the same compound, the MIC (Escherichia coli BAS 849) was 8 µg/mL (≈ 14.1 µM), the IC50-MT/IC50-WT (EfaUPPS H46W mutant) was 4.5 and the IC50-MT/IC50-WT (EfaUPPS N31F mutant) was 10.7. The “growth of E. coli BAS 849” value [2] was “completely inhibited”, the IC50 (E. coli 70S ribosome) was 700 µM and the Kd (EfaUPPS M28W mutant [3]) was 9.8 µM. The “binding affinity fold higher than the wild-type enzyme” value (EfaUPPS M28W mutant [3]) was “about 12 fold”, the “change of IC50 of mutant compared with wild-type enzyme” value (shortened to “change of IC50 of mutant”) (EfaUPPS N31A mutant) was “decreased IC50” and the IC50 ([4]; EcoUPPS) was 3.9 µM. The “growth of E. coli BAS 849” value [5] was “rescued the cell growth”, the IC50-MT/IC50-WT (EfaUPPS M28E mutant) was 123.3 and the IC50 [6] was 1.6 µM. The “change of IC50 of mutant” value (EfaUPPS F73S mutant) was “decreased IC50”, the MIC (normal E. coli species) was over 64 µg/mL and the IC50-MT/IC50-WT (EfaUPPS N31E mutant [7]) was 42.4. The “susceptibility of mutant compared with wild-type enzyme” value (EfaUPPS R42A mutant) was “more susceptible”, the Kd (wild-type EfaUPPS) was 123 µM and the IC50-MT/IC50-WT (EfaUPPS M28W mutant [8]) was 0.2. For the same compound, the “susceptibility of mutant compared with wild-type enzyme” value (EfaUPPS D29A mutant) was “more susceptible”, the IC50 ([9]; SauUPPS) was 4.1 µM and the “change of IC50 of mutant” value (EfaUPPS S74T mutant) was “decreased IC50”. The IC50-MT/IC50-WT (EfaUPPS W228A mutant) was 6.0.
With viridicatumtoxin B [VirB] the MIC (Escherichia coli BAS 849) was 8 µg/mL, the “growth of E. coli BAS 849” value [2] was “completely inhibited” and the IC50 (E. coli 70S ribosome) was 600 µM. The “growth of E. coli BAS 849” value [5] was “rescued the cell growth”, the IC50 [6] was 0.0581 µM and the MIC (normal E. coli species) was over 64 µg/mL. For the same compound, the Kd (wild-type EfaUPPS) was 11.5 µM.
In the case of `CN(C)[C@@H]1C(O)=C(C(N)=O)C(=O)[C@@]2(O)C(O)=C3C(=O)c4c(O)cccc4[C@@](C)(O)[C@H]3C[C@@H]12` [Tet, tetracycline, reference compound], the IC50 (E. coli 70S ribosome) is reported as 15 µM, the “IC50 fold higher than that for VirA” value [4] is reported as 6 fold and the “IC50 fold higher than that for VirA” value [6] is reported as 12 fold. For the same compound, the SPR binding signals (wild-type EfaUPPS; EfaUPPS) was “cannot detect any binding signals” and the “IC50 fold higher than that for VirA” value [9] was 6 fold.
